Measured values: ChEMBL document CHEMBL4400539, “Discovery of a Novel Chemotype of Histone Lysine Methyltransferase EHMT1/2 (GLP/G9a) Inhibitors: Rational Design, Synthesis, Biological Evaluation, and Co-crystal Structure” (J Med Chem, 2019)
The source made the active and inactive calls. No cut-off for these calls is given here.

Key:
[1] = Chemical stability of the compound in PBS buffer after 72 hrs by HPLC analysis; assay type: physicochemical
Procedure, shortened: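 Stability checked by HPLC after exposure to PBS over 72 h.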

[2] = target: T1, Histone-lysine N-methyltransferase EHMT2 (Homo sapiens, UniProt Q96KQ7); test: Binding affinity to human His-tagged G9a expressed in Escherichia coli Rosetta (DE3) after 30 mins by MST binding assay
T1 sequence (Q96KQ7 whole entry): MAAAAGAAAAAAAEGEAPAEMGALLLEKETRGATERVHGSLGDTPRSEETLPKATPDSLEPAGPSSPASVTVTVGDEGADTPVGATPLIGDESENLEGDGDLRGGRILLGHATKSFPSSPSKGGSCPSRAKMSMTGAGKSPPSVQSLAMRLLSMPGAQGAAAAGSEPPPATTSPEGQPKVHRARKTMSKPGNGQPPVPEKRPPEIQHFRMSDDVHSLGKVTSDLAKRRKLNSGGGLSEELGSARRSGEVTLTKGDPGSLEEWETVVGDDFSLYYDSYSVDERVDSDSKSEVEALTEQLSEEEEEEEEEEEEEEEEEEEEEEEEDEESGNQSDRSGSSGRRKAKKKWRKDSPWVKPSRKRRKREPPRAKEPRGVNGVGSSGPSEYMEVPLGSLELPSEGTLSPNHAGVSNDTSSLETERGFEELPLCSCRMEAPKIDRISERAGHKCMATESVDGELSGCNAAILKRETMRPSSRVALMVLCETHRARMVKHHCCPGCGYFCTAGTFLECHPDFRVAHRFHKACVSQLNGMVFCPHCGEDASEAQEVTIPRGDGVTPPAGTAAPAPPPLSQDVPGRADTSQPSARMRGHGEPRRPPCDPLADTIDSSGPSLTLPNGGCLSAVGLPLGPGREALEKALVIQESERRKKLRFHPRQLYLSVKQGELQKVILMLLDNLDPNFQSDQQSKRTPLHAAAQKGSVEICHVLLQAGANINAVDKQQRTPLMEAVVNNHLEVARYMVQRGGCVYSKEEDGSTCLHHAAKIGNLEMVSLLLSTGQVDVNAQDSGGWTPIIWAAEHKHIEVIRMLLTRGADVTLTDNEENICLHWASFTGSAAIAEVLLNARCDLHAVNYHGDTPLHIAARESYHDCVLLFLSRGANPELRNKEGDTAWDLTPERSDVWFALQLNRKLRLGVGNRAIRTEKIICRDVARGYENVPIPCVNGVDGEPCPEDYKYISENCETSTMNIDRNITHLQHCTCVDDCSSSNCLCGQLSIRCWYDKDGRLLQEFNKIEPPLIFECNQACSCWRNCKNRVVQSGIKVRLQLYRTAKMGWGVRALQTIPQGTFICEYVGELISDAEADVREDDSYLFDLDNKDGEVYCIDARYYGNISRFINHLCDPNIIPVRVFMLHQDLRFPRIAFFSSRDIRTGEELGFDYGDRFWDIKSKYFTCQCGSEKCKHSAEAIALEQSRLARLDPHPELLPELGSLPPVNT

[3] = target: DNA (cytosine-5)-methyltransferase 3B (Homo sapiens) (UniProt Q9UBC3); test: Inhibition of N-terminal GST-tagged recombinant full length human DNMT3b (2 to 853 residues) using bacteriophage lambda DNA as substrate preincubated for 20 mins followed by [3H]-SAM and measured after 60 mins by scintillation counting
[4] = target: T2, Histone-lysine N-methyltransferase EHMT2 (Homo sapiens) (UniProt Q96KQ7)
T2 sequence (whole entry): T1 sequence (Q96KQ7 whole entry)

[5] = target: T2, Histone-lysine N-methyltransferase EHMT2 (Homo sapiens); test: Inhibition of recombinant human G9a at 10 uM using biotinylated-Histone H3 peptide (1 to 21 residues) after 30 mins by AlphaLISA assay relative to control
Procedure, shortened: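 G9a AlphaLISA at fixed 10 or 25 μM compound: human recombinant G9a 1 nM, 30 min preincubation, then biotinylated H3(1–21) 100 nM plus SAM 15 μM for 30 min at room temperature, pH 8.8 Tris buffer with 0.01% Tween-20; anti-H3K9me2 acceptor and streptavidin donor beads; percent of DMSO control.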

[6] = target: T3, Histone-lysine N-methyltransferase EHMT1 (Homo sapiens) (UniProt Q9H9B1); test: Inhibition of recombinant human GLP at 25 uM using biotinylated-Histone H3 peptide (1 to 21 residues) after 30 mins by AlphaLISA assay relative to control
T3 sequence (whole entry): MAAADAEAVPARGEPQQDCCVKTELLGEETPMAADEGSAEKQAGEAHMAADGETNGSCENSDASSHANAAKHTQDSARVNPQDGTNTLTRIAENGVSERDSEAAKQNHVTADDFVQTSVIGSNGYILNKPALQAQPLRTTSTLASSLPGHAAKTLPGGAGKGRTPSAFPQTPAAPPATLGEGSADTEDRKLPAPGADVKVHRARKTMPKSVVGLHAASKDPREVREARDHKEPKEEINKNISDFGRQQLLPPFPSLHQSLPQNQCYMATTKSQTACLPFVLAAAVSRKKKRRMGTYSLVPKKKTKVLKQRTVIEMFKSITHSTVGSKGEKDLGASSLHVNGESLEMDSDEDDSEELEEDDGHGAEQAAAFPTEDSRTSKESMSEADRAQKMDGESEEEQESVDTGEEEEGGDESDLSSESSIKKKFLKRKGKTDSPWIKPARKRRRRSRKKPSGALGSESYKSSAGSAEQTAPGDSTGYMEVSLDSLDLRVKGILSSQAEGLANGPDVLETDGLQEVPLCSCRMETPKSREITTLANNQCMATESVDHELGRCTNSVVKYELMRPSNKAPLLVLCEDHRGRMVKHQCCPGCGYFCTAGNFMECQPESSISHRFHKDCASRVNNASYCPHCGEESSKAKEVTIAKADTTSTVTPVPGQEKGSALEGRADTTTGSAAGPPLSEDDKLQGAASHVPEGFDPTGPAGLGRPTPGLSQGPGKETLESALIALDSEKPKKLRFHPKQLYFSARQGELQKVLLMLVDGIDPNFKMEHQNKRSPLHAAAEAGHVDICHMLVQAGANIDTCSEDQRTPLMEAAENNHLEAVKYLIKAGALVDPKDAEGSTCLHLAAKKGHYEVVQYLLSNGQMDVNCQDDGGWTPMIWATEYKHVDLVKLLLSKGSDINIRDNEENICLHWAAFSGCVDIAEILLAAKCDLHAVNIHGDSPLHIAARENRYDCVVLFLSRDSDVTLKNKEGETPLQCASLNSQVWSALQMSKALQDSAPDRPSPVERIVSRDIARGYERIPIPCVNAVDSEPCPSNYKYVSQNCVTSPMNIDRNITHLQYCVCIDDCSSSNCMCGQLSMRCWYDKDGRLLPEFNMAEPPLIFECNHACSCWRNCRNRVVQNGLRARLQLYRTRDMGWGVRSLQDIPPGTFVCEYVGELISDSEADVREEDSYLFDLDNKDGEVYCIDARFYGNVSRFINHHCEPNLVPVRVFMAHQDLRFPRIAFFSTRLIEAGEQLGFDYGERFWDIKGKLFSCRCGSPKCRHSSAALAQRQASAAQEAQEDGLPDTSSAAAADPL

[7] = Apparent permeability of the compound after 24 hrs by PAMPA; assay type: ADME

For `COc1cc2c(cc1OCCCN1CCCC1)N=C(C1CCCCC1)CN=C2NC1CCN(C(C)C)CC1`, the Stability [1] was “Stable”, the Kd [2] was 1.13 µM and the inhibition [3] was “inactive”. For the same compound, the Kdiss [4] was 0.0351, the inhibition [5] was 97% and the inhibition [6] was 98%. It also gave a Papp [7] of 4.8 ×10⁻⁷ cm/s.
